Reference: ChEMBL document CHEMBL4376814, “Novel cyclin-dependent kinase 9 (CDK9) inhibitor with suppression of cancer stemness activity against non-small-cell lung cancer” (Eur J Med Chem, 2019)
Active and inactive are the calls of the source. The rule behind the calls is not given here.

What was measured:
[1] = species: Homo sapiens; test: Inhibition of recombinant full-length human JNK2alpha2 S51N mutant at 1 uM using ATF2 as substrate measured after 40 mins in presence of [gamma33P]ATP by scintillation counting method relative to control
[2] = target: LIM domain kinase 1 (Homo sapiens) (UniProt P53667); test: Inhibition of recombinant human LIMK1 (285 to 638 residues) at 1 uM using cofilin as substrate measured after 40 mins in presence of [gamma33P]ATP by scintillation counting method relative to control
[3] = species: Homo sapiens; test: Inhibition of recombinant human MAPKAPK2 A399G mutant (46 to end residues) at 1 uM using KKLNRTLSVA as substrate measured after 40 mins in presence of [gamma33P]ATP by scintillation counting method relative to control
Outline: (§1)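 Single-point inhibition at 1 µM was measured in the Eurofins KinaseProfiler panel. Values are the mean of two independent experiments.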

[4] = Toxicity in Balb/c mouse xenografted with human H1299 cells assessed as effect on body weight at 20 to 80 mg/kg, po administered for 21 days and measured daily […]; assay type: organism-based; details: in vivo, 504 h
[5] = target: MAP kinase-activated protein kinase 3 (Homo sapiens) (UniProt Q16644); test: Inhibition of recombinant human MAPKAPK3 (2 to end residues) at 1 uM using KKLNRTLSVA as substrate measured after 40 mins in presence of [gamma33P]ATP by scintillation counting method relative to control
[6] = target: Phosphatidylinositol 3-kinase C2 domain-containing subunit gamma (Homo sapiens) (UniProt O75747); test: Inhibition of recombinant human PI3KC2gamma (468 to 1203 residues) at 1 uM using phosphatidylinositol as substrate measured after 40 mins by HTRF assay relative to control
[7] = target: CDK9/cyclin T1 (Homo sapiens) (UniProt O60563+P50750); details: 1 uM
[8] = system: NCI-H1299; test: Induction of apoptosis in human H1299 cells assessed as necrotic cells at 0.5 uM after 48 hrs by AnnexinV-FITC/PI staining-based flow cytometric analysis (reference value: 0.9%); assay type: functional
[9] = system: NCI-H1299; test: Antitumour activity against human H1299 cells xenografted in Balb/c mouse assessed as reduction in Oct4 level at 20 to 80 mg/kg, po administered for 3 weeks by […] based light microscopic analysis; assay type: functional, organism-based
Outline: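 Tumours came from the H1299 oral-dosing xenograft run for 3 weeks. Formalin-fixed, paraffin-embedded 5-µm sections were deparaffinized and rehydrated. Primary antibodies (CDK9, cyclin T1, p-Rb Ser780, RNAPII CTD Ser5, Oct4) used at 1:100 overnight at 4 °C. Biotinylated secondary for 1 h at room temperature, then ABC-peroxidase/DAB, hematoxylin counterstain and light microscopy.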

[10] = target: Serine/threonine-protein kinase pim-3 (Homo sapiens) (UniProt Q86V86); test: Inhibition of recombinant human Pim-3 (2 to end residues) at 1 uM using RSRHSSYPAGT as substrate measured after 40 mins in presence of [gamma33P]ATP by scintillation counting method relative to control
[11] = target: Tyrosine-protein kinase BTK (Homo sapiens) (UniProt Q06187); test: Inhibition of full-length recombinant human BTK at 1 uM using KVEKIGEGTYGVVYK as substrate measured after 40 mins in presence of [gamma33P]ATP by scintillation counting method relative to control; outline: as §1
[12] = target: Ephrin type-B receptor 3 (Homo sapiens) (UniProt P54753); test: Inhibition of recombinant human EphB3 (599 to 920 residues) at 1 uM using poly(Glu, Tyr) 4:1 as substrate measured after 40 mins in presence of [gamma33P]ATP by scintillation counting method relative to control; outline: as §1
[13] = Half life in human liver microsomes at 2 uM in presence of NADPH measured up to 1 hr by HPLC analysis; assay type: ADME, Microsome
Outline: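 Compound at 2 μM incubated at 37 °C with liver microsomes (1 mg/mL), 3 mM MgCl2 and 0.1 M phosphate buffer pH 7.4; 5 min preincubation, then started with 3 mM NADPH. Aliquots (n = 3) at 0, 10, 20, 30, 45, 60 min quenched with ice-cold acetonitrile, centrifuged, supernatant by HPLC. t1/2 from linear-regression kinetic constant k.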

[14] = system: A549; test: Antiproliferative activity against human A549 cells assessed as inhibition of cell viability at 1 uM after 72 hrs by CCK-8 assay relative to control; assay type: functional; details: A549, 72 h
Outline: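 Single-concentration viability screen using CCK-8. Cells were seeded at 3000/well and treated for 72 h. A450 read after 1-4 h with reagent. Percent inhibition calculated against untreated control and blank wells as (Ac−As)/(Ac−Ab)×100%.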

[15] = target: Dual specificity tyrosine-phosphorylation-regulated kinase 1B (Homo sapiens) (UniProt Q9Y463); test: Inhibition of recombinant full-length human DYRK1B at 1 uM using RRRFRPASPLRGPPK as substrate measured after 40 mins in presence of [gamma33P]ATP by scintillation counting method relative to control
[16] = system: A549; test: Downregulation of NANOG in human A549 cells at 0.25 to 1 uM by Western blot analysis; assay type: functional, cell-based
[17] = target: Calcium/calmodulin-dependent protein kinase type II subunit delta (Homo sapiens) (UniProt Q13557); test: Inhibition of recombinant full-length human CaMK2delta at 1 uM using calmodulin as substrate measured after 40 mins in presence of [gamma33P]ATP by scintillation counting method relative to control
[18] = target: Serine/threonine-protein kinase 17B (Homo sapiens) (UniProt O94768); test: Inhibition of recombinant full-length human DRAK2 at 1 uM using KKRPQRRYSNVF as substrate measured after 120 mins in presence of [gamma33P]ATP by scintillation counting method relative to control
[19] = system: A549; test: Induction of apoptosis in human A549 cells assessed as early apoptotic cells at 0.25 uM after 48 hrs by AnnexinV-FITC/PI staining-based flow cytometric analysis (reference value: 2.91%); assay type: functional
[20] = system: Tyrosine-protein kinase receptor UFO (Homo sapiens), P30530 [Q764R]; test: Inhibition of recombinant human AXL Q764R mutant (473 to end residues) at 1 uM using KKSRGDYMTMQIG as substrate measured after 40 mins in presence of [gamma33P]ATP by scintillation counting method relative to control
[21] = target: Serine/threonine-protein kinase Nek3 (Homo sapiens) (UniProt P51956); test: Inhibition of recombinant full-length human NEK3 at 1 uM using myelin basic protein as substrate measured after 40 mins in presence of [gamma33P]ATP by scintillation counting method relative to control
[22] = target: Serine/threonine-protein kinase PAK 4 (Homo sapiens) (UniProt O96013); test: Inhibition of recombinant human PAK4 (295 to end residues) at 1 uM using myelin basic protein as substrate measured after 40 mins in presence of [gamma33P]ATP by scintillation counting method relative to control
[23] = system: A549; test: Induction of apoptosis in human A549 cells assessed as late apoptotic cells at 0.25 uM after 48 hrs by AnnexinV-FITC/PI staining-based flow cytometric analysis (reference value: 7.66%); assay type: functional

Chain of Serine/threonine-protein kinase Nek3 (Homo sapiens) (P51956 whole entry): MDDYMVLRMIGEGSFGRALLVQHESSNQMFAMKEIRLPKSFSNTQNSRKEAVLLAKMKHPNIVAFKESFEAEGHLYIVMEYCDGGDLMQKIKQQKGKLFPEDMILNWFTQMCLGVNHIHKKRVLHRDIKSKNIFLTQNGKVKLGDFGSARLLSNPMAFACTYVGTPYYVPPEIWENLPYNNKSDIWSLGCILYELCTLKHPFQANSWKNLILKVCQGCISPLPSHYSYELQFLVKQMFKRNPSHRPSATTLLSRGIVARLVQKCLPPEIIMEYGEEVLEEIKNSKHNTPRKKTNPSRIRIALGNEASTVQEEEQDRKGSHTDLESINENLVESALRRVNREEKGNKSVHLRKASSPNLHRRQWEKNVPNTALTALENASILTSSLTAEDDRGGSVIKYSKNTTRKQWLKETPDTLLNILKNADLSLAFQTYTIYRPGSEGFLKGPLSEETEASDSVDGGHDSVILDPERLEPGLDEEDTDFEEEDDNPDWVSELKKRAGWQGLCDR
Chain of Tyrosine-protein kinase receptor UFO (Homo sapiens), P30530 [Q764R] (P30530 whole entry Q764R): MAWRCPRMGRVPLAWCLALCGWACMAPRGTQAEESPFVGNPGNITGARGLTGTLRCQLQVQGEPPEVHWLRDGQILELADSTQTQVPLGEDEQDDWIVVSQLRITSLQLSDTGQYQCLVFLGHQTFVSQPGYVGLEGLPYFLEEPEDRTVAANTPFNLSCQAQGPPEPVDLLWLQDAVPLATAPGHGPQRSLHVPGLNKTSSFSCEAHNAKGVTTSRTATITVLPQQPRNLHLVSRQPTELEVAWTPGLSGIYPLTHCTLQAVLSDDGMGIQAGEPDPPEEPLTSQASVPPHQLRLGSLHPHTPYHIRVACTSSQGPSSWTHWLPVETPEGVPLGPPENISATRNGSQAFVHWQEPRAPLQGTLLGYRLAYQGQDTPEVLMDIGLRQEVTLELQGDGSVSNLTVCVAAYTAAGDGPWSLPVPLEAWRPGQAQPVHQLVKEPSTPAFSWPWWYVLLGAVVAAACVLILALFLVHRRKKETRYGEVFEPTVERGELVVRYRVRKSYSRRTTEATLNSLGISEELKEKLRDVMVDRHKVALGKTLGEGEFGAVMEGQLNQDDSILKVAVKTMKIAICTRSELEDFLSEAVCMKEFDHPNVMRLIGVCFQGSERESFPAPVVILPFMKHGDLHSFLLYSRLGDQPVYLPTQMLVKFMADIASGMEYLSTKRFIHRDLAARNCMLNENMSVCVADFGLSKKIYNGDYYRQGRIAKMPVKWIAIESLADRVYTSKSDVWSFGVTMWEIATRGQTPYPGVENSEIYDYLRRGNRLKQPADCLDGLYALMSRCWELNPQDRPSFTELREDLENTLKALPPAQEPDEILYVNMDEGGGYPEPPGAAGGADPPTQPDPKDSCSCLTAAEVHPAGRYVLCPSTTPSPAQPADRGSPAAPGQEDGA
Chain of Serine/threonine-protein kinase PAK 4 (Homo sapiens) (O96013 whole entry, looked up): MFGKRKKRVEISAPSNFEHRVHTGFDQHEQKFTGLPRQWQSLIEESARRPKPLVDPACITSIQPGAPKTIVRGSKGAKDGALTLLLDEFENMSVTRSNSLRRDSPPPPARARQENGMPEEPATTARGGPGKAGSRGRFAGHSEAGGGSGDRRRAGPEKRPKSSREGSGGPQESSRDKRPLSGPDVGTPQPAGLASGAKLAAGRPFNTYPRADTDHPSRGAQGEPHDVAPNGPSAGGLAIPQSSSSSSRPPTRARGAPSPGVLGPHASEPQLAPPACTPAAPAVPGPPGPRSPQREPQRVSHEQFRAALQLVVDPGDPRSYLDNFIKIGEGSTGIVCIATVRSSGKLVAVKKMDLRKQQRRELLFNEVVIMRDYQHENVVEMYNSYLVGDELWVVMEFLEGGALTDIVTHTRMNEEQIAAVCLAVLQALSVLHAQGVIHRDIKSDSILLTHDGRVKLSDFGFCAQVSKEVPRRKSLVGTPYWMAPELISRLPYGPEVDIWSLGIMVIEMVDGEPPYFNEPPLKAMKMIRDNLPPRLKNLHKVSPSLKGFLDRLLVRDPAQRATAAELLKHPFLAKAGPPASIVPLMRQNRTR
Chain of Serine/threonine-protein kinase 17B (Homo sapiens) (O94768 whole entry): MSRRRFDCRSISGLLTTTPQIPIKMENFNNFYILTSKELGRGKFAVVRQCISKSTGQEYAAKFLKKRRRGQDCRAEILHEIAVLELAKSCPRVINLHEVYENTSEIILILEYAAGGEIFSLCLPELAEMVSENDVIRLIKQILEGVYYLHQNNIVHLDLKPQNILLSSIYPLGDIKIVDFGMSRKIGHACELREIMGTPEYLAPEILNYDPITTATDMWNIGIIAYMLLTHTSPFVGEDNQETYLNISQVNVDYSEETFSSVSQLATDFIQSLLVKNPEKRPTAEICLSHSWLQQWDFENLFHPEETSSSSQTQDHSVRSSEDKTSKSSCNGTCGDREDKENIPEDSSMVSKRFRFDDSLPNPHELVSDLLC
Chain of Dual specificity tyrosine-phosphorylation-regulated kinase 1B (Homo sapiens) (Q9Y463 whole entry, looked up): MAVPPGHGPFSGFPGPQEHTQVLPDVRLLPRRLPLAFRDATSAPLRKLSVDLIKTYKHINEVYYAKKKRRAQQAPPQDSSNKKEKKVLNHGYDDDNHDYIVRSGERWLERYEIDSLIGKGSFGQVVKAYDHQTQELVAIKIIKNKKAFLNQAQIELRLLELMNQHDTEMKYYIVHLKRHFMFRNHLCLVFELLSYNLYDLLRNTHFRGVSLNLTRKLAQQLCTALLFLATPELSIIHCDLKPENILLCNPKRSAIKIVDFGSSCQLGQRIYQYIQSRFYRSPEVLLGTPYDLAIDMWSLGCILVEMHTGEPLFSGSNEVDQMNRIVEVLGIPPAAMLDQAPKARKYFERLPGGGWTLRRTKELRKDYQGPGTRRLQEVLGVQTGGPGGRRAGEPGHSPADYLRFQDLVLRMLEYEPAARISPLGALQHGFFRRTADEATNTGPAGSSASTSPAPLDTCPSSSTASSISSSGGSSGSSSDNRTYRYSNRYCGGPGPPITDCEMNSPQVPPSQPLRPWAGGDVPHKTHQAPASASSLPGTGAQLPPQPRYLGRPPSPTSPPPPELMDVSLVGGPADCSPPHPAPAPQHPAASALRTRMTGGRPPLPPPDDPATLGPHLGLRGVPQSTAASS
Chain of Ephrin type-B receptor 3 (Homo sapiens) (P54753 whole entry, the tested form may be a part): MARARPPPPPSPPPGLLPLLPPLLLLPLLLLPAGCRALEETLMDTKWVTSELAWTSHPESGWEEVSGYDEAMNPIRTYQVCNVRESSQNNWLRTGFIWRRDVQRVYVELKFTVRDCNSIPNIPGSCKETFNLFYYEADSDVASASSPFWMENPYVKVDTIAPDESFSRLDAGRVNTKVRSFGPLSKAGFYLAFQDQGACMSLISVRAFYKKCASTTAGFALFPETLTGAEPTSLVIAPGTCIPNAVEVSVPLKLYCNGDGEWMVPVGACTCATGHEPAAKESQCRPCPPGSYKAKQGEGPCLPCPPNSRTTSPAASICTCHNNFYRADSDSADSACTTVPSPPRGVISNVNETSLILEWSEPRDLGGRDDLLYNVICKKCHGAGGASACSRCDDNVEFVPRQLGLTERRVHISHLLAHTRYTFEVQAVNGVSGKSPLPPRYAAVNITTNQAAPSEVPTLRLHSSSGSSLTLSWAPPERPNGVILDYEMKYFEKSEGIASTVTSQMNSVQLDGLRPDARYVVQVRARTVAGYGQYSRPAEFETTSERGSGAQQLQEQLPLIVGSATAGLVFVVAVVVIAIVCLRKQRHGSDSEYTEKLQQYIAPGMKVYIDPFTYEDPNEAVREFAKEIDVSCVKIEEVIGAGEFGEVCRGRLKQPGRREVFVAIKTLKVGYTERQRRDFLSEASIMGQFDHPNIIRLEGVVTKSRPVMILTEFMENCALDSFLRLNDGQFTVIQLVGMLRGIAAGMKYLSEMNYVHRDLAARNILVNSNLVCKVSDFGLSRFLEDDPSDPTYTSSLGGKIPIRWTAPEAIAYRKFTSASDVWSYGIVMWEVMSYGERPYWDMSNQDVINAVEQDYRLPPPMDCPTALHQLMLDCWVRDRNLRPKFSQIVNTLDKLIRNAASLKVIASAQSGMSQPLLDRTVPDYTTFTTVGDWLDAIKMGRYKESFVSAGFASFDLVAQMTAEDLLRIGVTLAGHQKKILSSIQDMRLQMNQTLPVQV
Chain of Tyrosine-protein kinase BTK (Homo sapiens) (Q06187 whole entry, the tested form may be a part): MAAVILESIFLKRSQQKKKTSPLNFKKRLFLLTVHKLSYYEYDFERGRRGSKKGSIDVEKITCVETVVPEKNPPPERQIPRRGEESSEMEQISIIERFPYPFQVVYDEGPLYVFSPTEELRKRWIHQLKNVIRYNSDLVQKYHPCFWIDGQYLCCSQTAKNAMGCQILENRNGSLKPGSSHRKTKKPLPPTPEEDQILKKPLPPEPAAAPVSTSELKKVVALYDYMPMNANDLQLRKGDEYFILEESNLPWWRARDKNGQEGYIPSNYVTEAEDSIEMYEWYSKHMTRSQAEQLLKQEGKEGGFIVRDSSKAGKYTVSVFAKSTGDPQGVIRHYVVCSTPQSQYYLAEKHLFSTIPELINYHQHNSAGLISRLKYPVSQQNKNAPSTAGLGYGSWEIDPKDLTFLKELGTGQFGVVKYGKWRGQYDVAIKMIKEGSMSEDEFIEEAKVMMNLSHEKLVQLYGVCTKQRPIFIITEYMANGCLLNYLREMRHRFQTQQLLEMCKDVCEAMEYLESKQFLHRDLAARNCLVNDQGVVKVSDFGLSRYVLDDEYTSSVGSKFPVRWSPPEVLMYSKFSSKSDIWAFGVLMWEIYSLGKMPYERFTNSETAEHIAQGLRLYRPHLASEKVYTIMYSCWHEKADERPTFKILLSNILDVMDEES

SMILES: CN(C)C(=O)c1cc2cnc(Nc3ccc(NC(=O)CCCCCCCN=C=S)cc3)nc2n1C1CCCC1
- inhibition [1]: 40%
- inhibition [2]: 71%
- inhibition [3]: 1%
- Activity [4]: Non-Toxic
- inhibition [5]: 0%
- inhibition [6]: 3%
- inhibition [7]: 98%
- Activity [8]: 1.11%
- Activity [9]: Active
- inhibition [10]: -8%
- inhibition [11]: 96%
- inhibition [12]: 12%
- half-life at 2 µM [13]: 33 min
- inhibition at 1 µM [14]: 85.6%
- inhibition [15]: 0%
- Activity [16]: Active
- inhibition [17]: 36%
- inhibition [18]: -8%
- Activity [19]: 1.76%
- inhibition [20]: 71%
- inhibition [21]: 19%
- inhibition [22]: 10%
- Activity [23]: 14.5%
